ChEMBL document CHEMBL1165943, “Design and synthesis of new anticancer pyrimidines with multiple-kinase inhibitory effect” (Bioorg Med Chem, 2010)

Tests used:
OVCAR-5 = assay: Growth inhibition of human OVCAR5 cells after 48 hrs by sulforhodamine B assay; format: functional, cell-based; conditions: OVCAR-5, 48 h; for CC50: read-out: LC50 (the source's name)
In short: (§1)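 Cells grown in RPMI 1640 with 5% FBS and 2 mM L-glutamine, seeded at 5,000–40,000 cells/well according to doubling time. After 24 h, time-zero plates are TCA-fixed. Five concentrations (10-fold or ½log dilutions, DMSO stocks) are applied for 48 h at 37 °C, 5% CO₂. Cells are TCA-fixed, SRB-stained and read at 515 nm. IC₅₀ is taken from [(Ti−Tz)/(C−Tz)]×100 = 50.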

OVCAR-8 [1] = assay: Growth inhibition of human OVCAR8 cells after 48 hrs by sulforhodamine B assay; format: functional, cell-based; conditions: for CC50: read-out: LC50 (the source's name); in short: as §1
786-0 [2] = assay: Growth inhibition of human 786-0 cells after 48 hrs by sulforhodamine B assay; format: functional, cell-based; conditions: 786-0, 48 h
In short: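 Five-dose SRB assay. Cells in RPMI 1640 with 5% FBS and 2 mM L-glutamine were seeded at 5,000–40,000 cells/well, with a TCA-fixed time-zero plate (Tz) taken at 24 h. Compound stocks were in DMSO, serially diluted 10-fold or ½-log to five concentrations, and incubated 48 h at 37 °C. Plates were stained with SRB and read at 515 nm. IC₅₀ was taken where [(Ti−Tz)/(C−Tz)]×100 = 50.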

EKVX [3] = assay: Cytotoxicity against human EKVX cells assessed as cell growth at 0.001 uM after 48 hrs by sulforhodamine B assay; format: functional; conditions: read-out: Activity
NCI-H460 [4] = assay: Cytotoxicity against human NCI-H460 cells assessed as cell growth at 0.001 uM after 48 hrs by sulforhodamine B assay; format: functional; conditions: NCI-H460, 48 h, read-out: Activity
SK-MEL-5 [5] = assay: Cytotoxicity against human SK-MEL-5 cells assessed as cell growth at 0.001 uM after 48 hrs by sulforhodamine B assay; format: functional; conditions: SK-MEL-5, 48 h, read-out: Activity
786-0 [6] = assay: Cytotoxicity against human 786-0 cells assessed as cell growth at 0.001 uM after 48 hrs by sulforhodamine B assay; format: functional; conditions: 786-0, 48 h, read-out: Activity
In short: (§2)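 Cells grown in RPMI 1640 with 5% FBS and 2 mM L-glutamine, seeded at 5,000–40,000 cells/well by doubling time. Time-zero plates TCA-fixed after 24 h. Five concentrations (10-fold or half-log dilutions from DMSO stock) added; 48 h at 37 °C, 5% CO2. Cold TCA fixation (final 10%, 60 min, 4 °C), 0.4% SRB stain, dye solubilized in 10 mM trizma base, A515.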

CAKI-1 [7] = assay: Cytotoxicity against human Caki1 cells assessed as cell growth at 0.001 uM after 48 hrs by sulforhodamine B assay; format: functional; conditions: CAKI-1, 48 h, read-out: Activity; in short: as §2
T47D = assay: Cytotoxicity against human T47D cells assessed as cell growth at 0.01 uM after 48 hrs by sulforhodamine B assay; format: functional; conditions: read-out: Activity
IGROV-1 = assay: Cytotoxicity against human IGROV1 cells assessed as cell growth at 100 nM after 48 hrs by sulforhodamine B assay; format: functional; conditions: IGROV-1, 48 h, read-out: Activity
OVCAR-8 [8] = assay: Cytotoxicity against human OVCAR8 cells assessed as cell growth at 100 nM after 48 hrs by sulforhodamine B assay; format: functional; conditions: OVCAR-8, 48 h, read-out: Activity
A498 [9] = assay: Cytotoxicity against human A498 cells assessed as cell growth at 100 nM after 48 hrs by sulforhodamine B assay; format: functional; conditions: A498, 48 h, read-out: Activity; in short: as §2
SF-295 = assay: Cytotoxicity against human SF295 cells assessed as cell growth at 10 uM after 48 hrs by sulforhodamine B assay; format: functional; conditions: SF-295, 48 h, read-out: Activity
HCT-15 = assay: Cytotoxicity against human HCT15 cells assessed as cell growth at 0.01 uM after 48 hrs by sulforhodamine B assay; format: functional; conditions: HCT-15, 48 h, read-out: Activity
SF-539 = assay: Cytotoxicity against human SF539 cells assessed as cell growth at 0.01 uM after 48 hrs by sulforhodamine B assay; format: functional; conditions: SF-539, 48 h, read-out: Activity
LOX IMVI = assay: Cytotoxicity against human LOXIMVI cells assessed as cell growth at 0.01 uM after 48 hrs by sulforhodamine B assay; format: functional; conditions: read-out: Activity
M14 = assay: Cytotoxicity against human M14 cells assessed as cell growth at 10 uM after 48 hrs by sulforhodamine B assay; format: functional; conditions: M14, 48 h, read-out: Activity
SK-MEL-5 [10] = assay: Cytotoxicity against human SK-MEL-5 cells assessed as cell growth at 10 uM after 48 hrs by sulforhodamine B assay; format: functional; conditions: SK-MEL-5, 48 h, read-out: Activity
EKVX [11] = assay: Cytotoxicity against human EKVX cells assessed as cell growth at 1 uM after 48 hrs by sulforhodamine B assay; format: functional; conditions: read-out: Activity
NCI-H23 [12] = assay: Cytotoxicity against human NCI-H23 cells assessed as cell growth at 1 uM after 48 hrs by sulforhodamine B assay; format: functional; conditions: NCI-H23, 48 h, read-out: Activity
NCI-H522 = assay: Cytotoxicity against human NCI-H522 cells assessed as cell growth at 1 uM after 48 hrs by sulforhodamine B assay; format: functional; conditions: NCI-H522, 48 h, read-out: Activity
KM12 = assay: Cytotoxicity against human KM12 cells assessed as cell growth at 1 uM after 48 hrs by sulforhodamine B assay; format: functional; conditions: KM12, 48 h, read-out: Activity
786-0 [13] = assay: Cytotoxicity against human 786-0 cells assessed as cell growth at 0.01 uM after 48 hrs by sulforhodamine B assay; format: functional; conditions: 786-0, 48 h, read-out: Activity; in short: as §2
[14] = Cytotoxicity against human Hs 578T cells assessed as cell growth at 0.01 uM after 48 hrs by sulforhodamine B assay; format: functional; conditions: read-out: Activity
SK-MEL-2 = assay: Cytotoxicity against human SK-MEL-2 cells assessed as cell growth at 1 uM after 48 hrs by sulforhodamine B assay; format: functional; conditions: SK-MEL-2, 48 h, read-out: Activity
A498 [15] = assay: Cytotoxicity against human A498 cells assessed as cell growth at 1 uM after 48 hrs by sulforhodamine B assay; format: functional; conditions: A498, 48 h, read-out: Activity; in short: as §2
CAKI-1 [16] = assay: Cytotoxicity against human Caki1 cells assessed as cell growth at 1 uM after 48 hrs by sulforhodamine B assay; format: functional; conditions: CAKI-1, 48 h, read-out: Activity; in short: as §2
[17] = Cytotoxicity against human Hs 578T cells assessed as cell growth at 1 uM after 48 hrs by sulforhodamine B assay; format: functional; conditions: read-out: Activity
NCI-H23 [18] = assay: Cytotoxicity against human NCI-H23 cells assessed as cell growth at 10 uM after 48 hrs by sulforhodamine B assay; format: functional; conditions: NCI-H23, 48 h, read-out: Activity
NCI-H460 [19] = assay: Cytotoxicity against human NCI-H460 cells assessed as cell growth at 10 uM after 48 hrs by sulforhodamine B assay; format: functional; conditions: NCI-H460, 48 h, read-out: Activity
SW-620 = assay: Growth inhibition of human SW620 cells after 48 hrs by sulforhodamine B assay; format: functional, cell-based; conditions: SW-620, 48 h; for CC50: read-out: LC50 (the source's name); in short: as §1

With CC(=O)Nc1cccc(-c2ccc(-c3ccnc(NC(=O)Nc4cc(C(F)(F)F)cc(C(F)(F)F)c4)n3)cn2)c1.Cl the GI50 (OVCAR-5) was 11.8 µM, the IC50 (OVCAR-5) was 11.8 µM and the TGI (OVCAR-5) was 24.5 µM. It also gave a CC50 (OVCAR-5) of 50.8 µM, a GI50 (OVCAR-8 [1]; Homo sapiens, OVCAR-8, 48 h) of 2.07 µM and a TGI (OVCAR-8 [1]; Homo sapiens, OVCAR-8, 48 h) of 5.93 µM. For the same compound, the IC50 (OVCAR-8 [1]; Homo sapiens, OVCAR-8, 48 h, read-out: IC50) was 2.07 µM, the CC50 (OVCAR-8 [1]; Homo sapiens, OVCAR-8, 48 h) was 26.4 µM and the GI50 (786-0 [2]) was 3.66 µM. For the same compound, the IC50 (786-0 [2]) was 3.66 µM, the LC50 (50% lethal concentration) (786-0 [2]) was 39.9 µM and the TGI (786-0 [2]) was 15.9 µM. The growth at 0.001 µM (EKVX [3]) was 90%, the growth at 0.001 µM (NCI-H460 [4]) was 95% and the growth at 0.001 µM (SK-MEL-5 [5]) was 96%. For the same compound, the growth at 0.001 µM (786-0 [6]) was 96%, the growth at 0.001 µM (CAKI-1 [7]) was 108% and the growth at 0.01 µM (T47D) was 80%. For the same compound, the growth at 0.1 µM (IGROV-1) was 89%, the growth at 0.1 µM (OVCAR-8 [8]) was 85% and the growth at 0.1 µM (A498 [9]) was 64%. For the same compound, the growth at 10 µM (SF-295) was -33%, the growth at 0.01 µM (HCT-15) was 91% and the growth at 0.01 µM (SF-539) was 78%. For the same compound, the growth at 0.01 µM (LOX IMVI) was 86%, the growth at 10 µM (M14) was 100% and the growth at 10 µM (SK-MEL-5 [10]) was 100%. The growth at 1 µM (EKVX [11]) was -20%, the growth at 1 µM (NCI-H23 [12]) was -16% and the growth at 1 µM (NCI-H522) was -22%. The growth at 1 µM (KM12) was -10%, the growth at 0.01 µM (786-0 [13]) was 98% and the growth at 0.01 µM [14] was 99%. For the same compound, the growth at 1 µM (SK-MEL-2) was 35%, the growth at 1 µM (A498 [15]) was 41% and the growth at 1 µM (CAKI-1 [16]) was -7%. It also gave a growth at 1 µM [17] of 43%, a growth at 10 µM (NCI-H23 [18]) of -69% and a growth at 10 µM (NCI-H460 [19]) of -60%. For the same compound, the GI50 (SW-620) was 2.3 µM, the IC50 (SW-620) was 2.3 µM and the TGI (SW-620) was 5.59 µM. For the same compound, the CC50 (SW-620) was greater than 100 µM.
Work on CC(=O)c1ccccc1-c1ccc(-c2ccnc(NC(=O)Nc3cc(N4CCOCC4)cc(C(F)(F)F)c3)n2)cn1 yielded a GI50 (OVCAR-5) greater than 100 µM, an IC50 (OVCAR-5) greater than 100 µM and a TGI (OVCAR-5) greater than 100 µM. For the same compound, the CC50 (OVCAR-5) was greater than 100 µM, the TGI (OVCAR-8 [1]; Homo sapiens, OVCAR-8, 48 h) was greater than 100 µM and the CC50 (OVCAR-8 [1]; Homo sapiens, OVCAR-8, 48 h) was greater than 100 µM. For the same compound, the IC50 (OVCAR-8 [1]; ovcar-8) was “Not Active”, the GI50 (786-0 [2]) was 9.42 µM and the IC50 (786-0 [2]) was 13 µM. It also gave an LC50 (50% lethal concentration) (786-0 [2]) greater than 100 µM, a TGI (786-0 [2]) greater than 100 µM and a growth at 0.001 µM (EKVX [3]) of 95%. For the same compound, the growth at 0.001 µM (NCI-H460 [4]) was 109%, the growth at 0.001 µM (SK-MEL-5 [5]) was 99% and the growth at 0.001 µM (786-0 [6]) was 103%. It also gave a growth at 0.001 µM (CAKI-1 [7]) of 97%, a growth at 0.01 µM (T47D) of 102% and a growth at 0.1 µM (IGROV-1) of 87%. The growth at 0.1 µM (OVCAR-8 [8]) was 66%, the growth at 0.1 µM (A498 [9]) was 72% and the growth at 10 µM (SF-295) was 48%. It also gave a growth at 0.01 µM (HCT-15) of 98%, a growth at 0.01 µM (SF-539) of 107% and a growth at 0.01 µM (LOX IMVI) of 106%. It also gave a growth at 10 µM (M14) of 86%, a growth at 10 µM (SK-MEL-5 [10]) of 68% and a growth at 1 µM (EKVX [11]) of 63%. It also gave a growth at 1 µM (NCI-H23 [12]) of 52%, a growth at 1 µM (NCI-H522) of 90% and a growth at 1 µM (KM12) of 86%. The growth at 0.01 µM (786-0 [13]) was 100%, the growth at 0.01 µM [14] was 101% and the growth at 1 µM (SK-MEL-2) was 65%. For the same compound, the growth at 1 µM (A498 [15]) was 83%, the growth at 1 µM (CAKI-1 [16]) was 58% and the growth at 1 µM [17] was 22%. The growth at 10 µM (NCI-H23 [18]) was 60%, the growth at 10 µM (NCI-H460 [19]) was 88% and the GI50 (SW-620) was greater than 100 µM. For the same compound, the IC50 (SW-620) was greater than 100 µM, the TGI (SW-620) was greater than 100 µM and the CC50 (SW-620) was greater than 100 µM.
